Experimental findings from PubChem BioAssay are described below.

Assay [1] is described as follows: hit retest on RPL19A-GFP reporter strain – cell-based, S. cerevisiae, flow cytometry, cherry picks, mother/daughter gates, confirmation (AID 2270;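 active = GFP response below 50% of the DMSO control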). The conditions noted are these: 3 h, at 10 µM, stronger effect = lower value, 100 = same GFP as DMSO wells.
The nature of assay [2]: yeast TOR pathway reporter LAP4-GFP change – cell-based, cherry picks, flow cytometry, mother/daughter gates, confirmation (AID 2271;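 active = GFP response above 150% of the DMSO control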;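 note: ratio of sample to DMSO plate mean so 100% equals DMSO level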). The conditions noted are these: S. cerevisiae LAP4-GFP strain, 3 h, at 10 µM, stronger effect = higher value, 100 means same as DMSO control. An outline of the steps:
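System – GFP-fusion yeast strain · Amount – 0.2 OD600 cells · Buffer or medium – SC growth medium · Dosing – single test-compound dose, 10 µM final · Schedule – 3 h treatment at 30 °C with rotation · Detection – GFP by flow cytometry · Read-out – per-gate (all, mother, daughter) GFP response vs DMSO · Benchmarks – positive rapamycin (400 ng/mL), negative DMSO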

Assay [3] is described as follows: TOR pathway reporter MEP2-GFP, retest of hits – S. cerevisiae, flow cytometry GFP, cherry picks, confirmation (AID 2272;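 active = GFP response above 150% of the DMSO control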;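 note: ratio of well signal to plate DMSO mean so 100% equals DMSO level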). As to conditions: S. cerevisiae MEP2-GFP strain, 3 h, at 10 µM, stronger effect = higher value.
A short description of assay [4]: yeast AGP1-GFP fluorescence change, single-dose – cell-based, flow cytometry, S. cerevisiae, cherry picks, confirmation (AID 2273).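 Note: median GFP channel fluorescence over the whole cell population gate.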 The conditions noted are these: S. cerevisiae AGP1-GFP strain, 3 h, at 10 µM.
Assay [5] can be described thus: TOR pathway CIT2 reporter hit retest – S. cerevisiae, GFP fusion, cherry picks, mother/daughter gates, confirmation (AID 2274). As to conditions: S. cerevisiae CIT2-GFP strain, flow cytometry, 3 h, at 10 µM, stronger effect = higher value.
[6] abbreviates: measured here: daughter cell gate.
The mark [7] stands for this setting: measured here: mother cell gate.
The mark [8] stands for this setting: measured here: daughter cell gate response.
The mark [9] stands for this setting: measured here: mother cell gate response.

Calls of active or inactive are those of the source.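 Rule for the calls, unless noted: active = GFP response above 150% of the DMSO level; inconclusive = fewer than 70 events counted for a yeast strain; inactive = the rest.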

On to `COC(=O)COc1ccc(S(=O)(=O)N2CCc3ccccc3C2)cc1`, for which the GFP response vs DMSO in assay [1] was 101% (inactive); in assay [1] (setting [6]), 100%; in assay [1] (setting [7]) it was 103%; in assay [3], 97.8% (inactive). For the same molecule, the GFP response relative to DMSO in assay [2] was 101% (inactive); in assay [2] (setting [8]), 102%; in assay [2] (setting [9]), 101%. The GFP response, % of DMSO in assay [4] is 99.4% (inactive); in assay [5], 99.1% (inactive); in assay [5] (setting [6]), 96.5%; in assay [5] (setting [7]), 101%.

Regarding `COc1ccc(-c2noc(CCCc3ccccc3)n2)cc1OC`, the GFP response vs DMSO was 101% (inactive) in assay [1], 98.7% in assay [1] (setting [6]), 100% in assay [1] (setting [7]) and 104% (inactive) in assay [3]. Also, the GFP response relative to DMSO in assay [2] was 96.2% (inactive); in assay [2] (setting [8]), 98.7%; in assay [2] (setting [9]) it was 98.3%. The GFP response, % of DMSO is 104% (inactive) in assay [4], 95.2% (inactive) in assay [5], 94.8% in assay [5] (setting [6]) and 96.6% in assay [5] (setting [7]).

With `O=[N+]([O-])c1c(Nc2ccccn2)cc(Cl)c2nonc12`, the GFP response vs DMSO in assay [1] is 139% (inactive); in assay [1] (setting [6]), 86.3%; in assay [1] (setting [7]), 129%; in assay [3], 966% (active). Further, the GFP response relative to DMSO in assay [2] was 478% (active); in assay [2] (setting [8]), 123%; in assay [2] (setting [9]), 522%. Besides, the GFP response, % of DMSO is 143% (inactive) in assay [4], 979% (active) in assay [5], 103% in assay [5] (setting [6]) and 906% in assay [5] (setting [7]).

With `O=C(CNC(=O)c1ccncc1)N/N=C/c1cccc([N+](=O)[O-])c1`, the GFP response vs DMSO in assay [1] was 99.2% (inactive); in assay [1] (setting [6]), 98.6%; in assay [1] (setting [7]), 99.4%; in assay [3] it was 105% (inactive). In addition, the GFP response relative to DMSO in assay [2] was 97.9% (inactive); in assay [2] (setting [8]) it was 97.6%; in assay [2] (setting [9]) it was 98.3%. The GFP response, % of DMSO is 94.7% (inactive) in assay [4], 99.7% (inactive) in assay [5], 101% in assay [5] (setting [6]) and 99.7% in assay [5] (setting [7]).

As to `COCCN1C2=C(COC(C)(C)C2)C(=S)NC1c1ccccc1` (stereo not drawn), the GFP response vs DMSO is 98% (inactive) in assay [1], 98.9% in assay [1] (setting [6]), 99% in assay [1] (setting [7]) and 107% (inactive) in assay [3]. The results for the GFP response relative to DMSO in assay [2], in assay [2] (setting [8]) and in assay [2] (setting [9]) were 94.1% (inactive), 96% and 94%, respectively. For the same molecule, the GFP response, % of DMSO was 99.1% (inactive) in assay [4], 107% (inactive) in assay [5], 108% in assay [5] (setting [6]) and 108% in assay [5] (setting [7]).

Turning to `O=C(COc1ccccc1)N1CCN(c2ncnc3c2cnn3-c2ccccc2)CC1`, the GFP response vs DMSO in assay [1] is 98.7% (inactive); in assay [1] (setting [6]), 98.4%; in assay [1] (setting [7]), 98.6%; in assay [3] it was 101% (inactive). Moreover, the figures for the GFP response relative to DMSO in assay [2], in assay [2] (setting [8]) and in assay [2] (setting [9]) were 104% (inactive), 102% and 105%, respectively. Besides, the GFP response, % of DMSO in assay [4] was 97.3% (inactive); in assay [5], 98.6% (inactive); in assay [5] (setting [6]) it was 103%; in assay [5] (setting [7]), 98.2%.

As for `c1ccc(Cn2ncc3ccccc32)cc1`, the GFP response vs DMSO in assay [1] is 100% (inactive); in assay [1] (setting [6]), 101%; in assay [1] (setting [7]), 101%; in assay [3] it was 99.5% (inactive). The GFP response relative to DMSO is 94.2% (inactive) in assay [2], 92.2% in assay [2] (setting [8]) and 93.6% in assay [2] (setting [9]). Besides, the GFP response, % of DMSO in assay [4] is 96.2% (inactive); in assay [5], 97.8% (inactive); in assay [5] (setting [6]), 98.3%; in assay [5] (setting [7]), 96.8%.

Regarding `COc1cccc(C(=O)Nc2ccc(C)cc2)c1`, the GFP response vs DMSO in assay [1] was 100% (inactive); in assay [1] (setting [6]) it was 99.9%; in assay [1] (setting [7]), 100%; in assay [3], 102% (inactive). Further, the GFP response relative to DMSO was 101% (inactive) in assay [2], 99.2% in assay [2] (setting [8]) and 101% in assay [2] (setting [9]). The GFP response, % of DMSO is 91.2% (inactive) in assay [4], 107% (inactive) in assay [5], 106% in assay [5] (setting [6]) and 106% in assay [5] (setting [7]).
